RGS4 inh = inhibitors of human RGS4; P49798; HEK293 M3R/RGS4 inducible, Fluo-4 calcium flux; active compounds read high; triggered by carbachol at its EC20; B-score at 10 µM; 310,000 compounds, 0.45% hits; AID 463165;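 active means B-score, a plate-corrected calcium signal, over three deviations above library mean, with baseline fluorescence within five deviations of library mean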;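 further: RGS4 expression induced by doxycycline in cells with stable M3 receptor; B-score is computed from the integrated fluorescence ratio over baseline after carbachol; higher B-score means a larger calcium signal and so more RGS4 inhibition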
Target sequence (P49798 whole entry, looked up): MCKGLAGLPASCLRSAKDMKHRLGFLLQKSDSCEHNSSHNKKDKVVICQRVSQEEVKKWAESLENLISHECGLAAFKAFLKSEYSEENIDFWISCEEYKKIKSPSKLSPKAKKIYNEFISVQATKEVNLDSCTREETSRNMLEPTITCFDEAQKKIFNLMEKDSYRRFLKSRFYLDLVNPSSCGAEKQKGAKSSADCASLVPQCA
MrgX1 antagonist = blocks BAM8-22 activation of human MrgX1 receptor; Q96LB2; MRGX1-HEK293 calcium flux, Fluo-4, BAM8-22 antagonism; active compounds read low; B-score at 10 µM; 310,000 compounds, 1.3% hits; AID 588676;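 active means calcium-response B-score plate-corrected more than 3 library SD below zero, starting fluorescence within 5 deviations, no agonist response on first addition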;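 further: peak minus trough fluorescence over baseline after final BAM8-22 challenge near maximal dose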
Target sequence (Q96LB2 whole entry, looked up): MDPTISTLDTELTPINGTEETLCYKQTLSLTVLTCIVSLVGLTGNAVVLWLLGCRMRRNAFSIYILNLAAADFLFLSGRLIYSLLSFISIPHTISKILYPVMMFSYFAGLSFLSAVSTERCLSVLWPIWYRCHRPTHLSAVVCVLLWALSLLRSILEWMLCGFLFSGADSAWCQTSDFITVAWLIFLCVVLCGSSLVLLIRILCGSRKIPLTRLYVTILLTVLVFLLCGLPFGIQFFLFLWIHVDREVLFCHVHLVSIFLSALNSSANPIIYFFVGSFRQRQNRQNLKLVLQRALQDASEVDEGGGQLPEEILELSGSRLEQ
KCC2 mod = KCC2 (human) Cl- transport modulation. B-score of Tl+ flux slope (higher = more flux/activation; lower = inhibition) at 10 µM. Q9H2X9. AID 1456. 190,000 compounds, 2.2% hits. KCC2 cells, thallium flux FluoZin-2 fluorescence;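 active means thallium flux slope and its plate-corrected score both differing from the plate sample mean at a set confidence after two filtering rounds, in either direction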;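 further: slope of fluorescence scaled to starting intensity during 10 to 20 s after thallium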
MrgX1 ag = agonists of human MrgX1 receptor; B-score at 10 µM; Q96LB2; 310,000 compounds, 0.44% hits; AID 588627; MrgX1-HEK293 cells, Fluo-4 calcium fluorescence, agonist mode; active compounds read high;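 active means calcium response B-score plate-corrected fluorescence ratio at least 3 library SD, with starting fluorescence B-score inside 5 SD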
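System: HEK293 cells stably expressing human MrgX1 receptor; Dosing: test compound in the initial addition of three; Schedule: overnight plating, then 30 min 37 °C plus 30 min room-temperature dye loading; Detection: kinetic calcium dye fluorescence, Fluo-4 NW; Controls: per-plate positive and negative controls for Z′ factor.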
MrgX1 allo act = human MrgX1 positive allosteric modulation, primary screen; Q96LB2; MrgX1-HEK293, Fluo-4 calcium flux, FDSS; active compounds read high; B-score at 10 µM; 310,000 compounds, 0.63% hits; AID 588675;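 active means plate-corrected calcium response at least 3 library SD above typical, normal starting fluorescence, not activating the receptor alone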;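 further: compound read alongside a low EC10 to EC30 dose of BAM8-22 agonist; peak minus trough fluorescence over baseline measured at the second addition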
RGS4 pot = RGS4 potentiation or activation | B-score at 10 µM | 310,000 compounds, 0.92% hits | HEK293 M3R/inducible RGS4, carbachol calcium flux Fluo4; active compounds read low;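 active means B-score of the integrated calcium signal more than 4 SD below the library mean, with starting fluorescence not abnormally high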;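 further: negative B-score means reduced calcium response which marks RGS4 activation or potentiation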
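Material: M3R-expressing HEK293 line, RGS4 induced by doxycycline | Schedule: Overnight RGS4 induction, 30 min dye load 37 °C, 20 min compound RT | Measured by: Fluo4 fluorescence kinetic imaging of calcium | Read-out: Integrated calcium ratio converted to B score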
MrgX1 antag conf = confirmation of human MrgX1 receptor antagonists; shares compounds with MrgX1 antagonist; MrgX1-HEK293, BAM8-22 calcium flux, Fluo-4; active compounds read low; remaining BAM8-22 calcium response % of control (active compounds read low), % at 10 µM; 2,300 compounds, 19% hits; AID 602420;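 active means remaining agonist calcium response no higher than 100% minus 3 SD of agonist-only control wells, with starting fluorescence near control levels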;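 further: agonist BAM8-22 given at a near maximal EC90 to ECmax level; peak minus minimum fluorescence divided by baseline after agonist addition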
HEK293 Ca flux = counter-screen for MrgX1 antagonists: effect in parental HEK293 cells; shares compounds with MrgX1 antagonist; Fluo-4 calcium fluorescence, FDSS; fluorescence ratio F(max-min)/F0 at 10 µM; 4,000 compounds, 2% hits;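 active means duplicate-averaged calcium fluorescence ratio at least three times the standard deviation of buffer wells, a nonspecific response in parental cells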
HEK293 Ca counter = MrgX1 allosteric activator counter-screen hit in parental HEK293 cells; shares compounds with MrgX1 antagonist; parental HEK293 calcium flux, Fluo-4 fluorescence ratio; active compounds read high; fluorescence ratio F(max-min)/F0 at 10 µM; 4,000 compounds, 0.4% hits;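 active means calcium fluorescence ratio, averaged over duplicates, at least 3 SD of the buffer-well ratio, meaning a nonspecific response in receptor-free cells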;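 further: untransfected parental HEK293 lacking MrgX1 used as counterscreen for MrgX1 allosteric activators; fluorescence change taken during the second addition on a kinetic imager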
HEK293 Ca cntr2 = activity in parental HEK293 cells lacking MrgX1 receptor | Fluo-4 calcium fluorescence (FDSS); active compounds read high | AID 624115 | 4,000 compounds, 8.7% hits | shares compounds with MrgX1 antagonist | fluorescence ratio F(max-min)/F0 at 10 µM;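 active means calcium fluorescence ratio at least three times the spread of buffer wells, meaning a non-specific response in parental cells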
Large screens that a line does not name were inactive (follow-up assays come after a bar, where shown); ! = not confirmed by another sample. Hits are enriched below; roughly 4.7% of the tested compounds scored in any of these assays.

O=C(Nc1ccccn1)c1cc2ccccc2cc1O	none (no result: KCC2 mod)
COC(=O)CS(=O)(=O)c1cc(Br)cc2c1N(C(C)=O)CC2	MrgX1 antagonist -5.42 | MrgX1 antag conf inactive | HEK293 Ca flux inactive | HEK293 Ca counter inactive | HEK293 Ca cntr2 65.3
O=C(O)CCSc1ccc2ccccc2n1	MrgX1 antagonist -6.7! | MrgX1 antag conf inactive | HEK293 Ca flux inactive | HEK293 Ca counter inactive | HEK293 Ca cntr2 inactive
Cc1ccc(Cc2c(C)nc3nc(SCC(=O)NCCCN4CCCCC4)nn3c2C)cc1	none (no result: KCC2 mod)
CCCCC(=O)Oc1c(S(=O)(=O)c2ccc(C)cc2)c(C)nn1C(C)(C)C	MrgX1 antagonist -5.18 (no result: KCC2 mod) | MrgX1 antag conf inactive | HEK293 Ca flux inactive | HEK293 Ca counter inactive | HEK293 Ca cntr2 inactive
O=C(CN1CCC(c2nc3ccccc3s2)CC1)NCc1ccccc1	MrgX1 antagonist -5.4 | MrgX1 antag conf inactive | HEK293 Ca flux inactive | HEK293 Ca counter inactive | HEK293 Ca cntr2 inactive
CN(C)CCN1CC(O)=C(c2nc3ccccc3s2)C1=N	MrgX1 antagonist -5.67 | MrgX1 antag conf inactive | HEK293 Ca flux inactive | HEK293 Ca counter inactive | HEK293 Ca cntr2 inactive
O=C(CSCc1ccccc1Br)N/N=C/c1ccccc1C(=O)O	none
CCOC(=O)[C@@H]1[C@H]2COc3ccc(Br)cc3[C@H]2N2C(=O)N(c3cccc(F)c3)C(=O)[C@]12C	none (no result: KCC2 mod)
COc1ccc(OC)c(N2C(=O)CC(Cc3cc(C)cc(C)c3)C2=O)c1 (centres undefined)	none
S=C(NCCc1ccccn1)Nc1cc(Cl)cc(Cl)c1	MrgX1 antagonist -4.5 (no result: KCC2 mod) | MrgX1 antag conf 81% | HEK293 Ca flux inactive | HEK293 Ca counter inactive | HEK293 Ca cntr2 inactive
CCOC(=O)CC1C(=O)NCCN1Cc1cccc(C(F)(F)F)c1 (centres undefined)	MrgX1 antagonist -4.7 (no result: KCC2 mod) | MrgX1 antag conf inactive | HEK293 Ca flux inactive | HEK293 Ca counter inactive | HEK293 Ca cntr2 inactive
Cc1csc2ncc(C(=O)N3CCCc4ccccc43)c(=O)n12	none
Cc1cc(NC(=O)C2CC(=O)N(c3ccccc3)C2)no1 (centres undefined)	MrgX1 antagonist -4.6 | MrgX1 antag conf 85% | HEK293 Ca flux inactive | HEK293 Ca counter inactive | HEK293 Ca cntr2 inactive
Cc1ccc(CNC(=O)c2cc3c(=O)n4ccccc4nc3n(Cc3ccco3)c2=N)cc1	none (no result: KCC2 mod)
O=C(CSCc1nc2ccccc2[nH]1)Nc1ccc2ccccc2c1	MrgX1 antagonist -4.9 | MrgX1 antag conf inactive | HEK293 Ca flux inactive | HEK293 Ca counter inactive | HEK293 Ca cntr2 inactive
COCCNC(=S)N(CCN(C)C)Cc1cc2cc3c(cc2[nH]c1=O)OCO3	none (no result: KCC2 mod)
Cc1cc(NC(=O)CSc2ccc(-c3ccc(Br)cc3)nn2)no1	MrgX1 antagonist -8.2 (no result: KCC2 mod) | MrgX1 antag conf inactive | HEK293 Ca flux inactive | HEK293 Ca counter inactive | HEK293 Ca cntr2 inactive
CCOC(=O)C1(Cc2ccccc2)CCCN(CCO)C1 (centres undefined)	MrgX1 antagonist -5 | MrgX1 antag conf inactive | HEK293 Ca flux inactive | HEK293 Ca counter inactive | HEK293 Ca cntr2 inactive
Cc1ccc(-c2nc3sc4c(c3c(=O)n2N)CC(C)(C)OC4)cc1	none (no result: KCC2 mod)
Cc1ccc(NC(=O)COC(=O)Cc2ccsc2)cc1S(=O)(=O)N1CCOCC1	MrgX1 antagonist -5.4 | MrgX1 antag conf inactive | HEK293 Ca flux inactive | HEK293 Ca counter inactive | HEK293 Ca cntr2 inactive
COc1cccc(-n2nnnc2SCC(=O)Nc2ccccc2OC)c1	none (no result: KCC2 mod)
CCOC(=O)[C@@H]1[C@H]2COc3ccc(Br)cc3[C@H]2N2C(=O)N(c3ccc(Br)cc3)C(=O)[C@]12C	none (no result: KCC2 mod)
O=C(Nc1cc(S(=O)(=O)N2CCOCC2)ccc1N1CCOCC1)c1cnccn1	MrgX1 antagonist -4.8 | MrgX1 antag conf inactive | HEK293 Ca flux inactive | HEK293 Ca counter inactive | HEK293 Ca cntr2 inactive
Nc1ccc2c3c(cccc13)CC2	MrgX1 antagonist -7.46 (no result: KCC2 mod) | MrgX1 antag conf 84.6% | HEK293 Ca flux inactive | HEK293 Ca counter inactive | HEK293 Ca cntr2 inactive
COc1cc(NC(=O)c2nccnc2C(=O)O)cc(OC)c1	MrgX1 antagonist -6.02 | MrgX1 antag conf inactive | HEK293 Ca flux inactive | HEK293 Ca counter inactive | HEK293 Ca cntr2 inactive
CCc1ccc(-n2cc(-c3ccc([N+](=O)[O-])cc3)[nH]c2=S)cc1	none
O=[N+]([O-])c1cccc(-c2n[nH]c(=S)n2Cc2ccccc2)c1	MrgX1 antagonist -17.2 | MrgX1 antag conf inactive | HEK293 Ca flux inactive | HEK293 Ca counter inactive | HEK293 Ca cntr2 inactive
Cc1cc(Nc2ccccc2)n(-c2ccc(C(=O)O)cc2)n1	MrgX1 antagonist -4.5 | MrgX1 antag conf inactive | HEK293 Ca flux inactive | HEK293 Ca counter inactive | HEK293 Ca cntr2 inactive
CC(Oc1ccc(Cl)cc1)C(=O)Nc1ccc(S(=O)(=O)Nc2nccs2)cc1 (centres undefined)	MrgX1 antagonist -5.6 (no result: KCC2 mod) | MrgX1 antag conf inactive | HEK293 Ca flux inactive | HEK293 Ca counter inactive | HEK293 Ca cntr2 51.4
CC(C)C(=O)Nc1cc(C(F)(F)F)ccc1N1CCOCC1	MrgX1 antagonist -5 | MrgX1 antag conf 76% | HEK293 Ca flux inactive | HEK293 Ca counter inactive | HEK293 Ca cntr2 inactive
CNC(=S)N(CCCO)Cc1cc2cc3c(cc2[nH]c1=O)OCO3	none (no result: KCC2 mod)
O=C(NCCCN1CCOCC1)c1ccc2c(c1)N(Cc1ccc(Cl)cc1)C(=O)c1ccccc1S2=O (centres undefined)	none (no result: KCC2 mod)
O=C(NC(=S)Nn1cnnc1)c1ccccc1	MrgX1 antagonist -8.3 (no result: KCC2 mod) | MrgX1 antag conf 75% | HEK293 Ca flux inactive | HEK293 Ca counter inactive | HEK293 Ca cntr2 inactive
Cc1ccc(C(=O)N/N=C/c2ccc(N3CCOCC3)cc2)c(C)c1	none
Cc1ccc(S(=O)(=O)N2CCN(CC(O)c3ccccc3)CC2)cc1C (centres undefined)	MrgX1 antagonist -5 | MrgX1 antag conf inactive | HEK293 Ca flux inactive | HEK293 Ca counter inactive | HEK293 Ca cntr2 inactive
CN(C)CCCC(C)(O)C(Cc1ccccc1)c1ccccc1 (centres undefined)	MrgX1 antagonist -6.5 (no result: KCC2 mod) | MrgX1 antag conf inactive | HEK293 Ca flux inactive | HEK293 Ca counter inactive | HEK293 Ca cntr2 inactive
Cc1ccc2c(c1)nnn2C1CCN(S(=O)(=O)c2ccc(C(=O)NC3CCCC3)cc2)CC1	none
CN(C)c1ccc(CN(C(=O)c2cc3ccccc3oc2=O)C2CCS(=O)(=O)C2)cc1 (centres undefined)	none (no result: KCC2 mod)
